Laboratory results reported in PubChem BioAssay.
Values without a mark were called inactive. Active and inactive are the calls of the source.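 The calls were made as follows, unless noted: active = mean duplicate potentiation above the buffer control mean plus 5 SD of buffer wells; inactive = the rest.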

Tests used:
[1] = nonspecific flux increase, KCNQ1-free cells – parental CHO cells, counter-screen for KCNQ1 potentiator project (AID 493006;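 active = duplicate-averaged activation above buffer control mean plus 5 SD of those controls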); conditions: parental CHO-K1 cells, FluxOR thallium flux, at 10 µM; stronger effect = higher value
How it was run: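 Benchmarks – buffer and R-L3 controls · Assay system – untransfected host CHO-K1 cells with FluxOR thallium dye · Measure – fluorescence change ratio scaled 0% buffer, 100% R-L3 · Technique – kinetic thallium-flux fluorescence · Timing – overnight 37 °C plating, 90 min RT dye, 20 min compound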

[2] = target: Potassium voltage-gated channel subfamily KQT member 1 (Homo sapiens) (UniProt P51787); assay: enhancement of KCNQ1 channel thallium flux – FluxOR thallium flux, CHO cells, duplicates, confirmation (AID 493007;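 active = potentiation averaged over duplicate wells exceeding buffer-only control mean by more than 3 SD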;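 as to outcome: cells depolarized by a potassium plus thallium sulfate stimulus after compound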); conditions: KCNQ1 cell line, FluxOR thallium flux fluorescence, at 10 µM; stronger effect = higher value, % of reference activator effect, buffer zero
How it was run: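 Material: CHO cells stably expressing the KCNQ1 potassium channel / Times: dye 90 min then compound 20 min, both at room temperature / Detection: kinetic thallium influx fluorescence with FluxOR dye, 10 s baseline, 110 s post-stimulus / Benchmarks: buffer-only wells as 0% and R-L3 activator as 100% / Replicates: each compound tested in duplicate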

[3] = target: Potassium voltage-gated channel subfamily KQT member 2 (Rattus norvegicus) (UniProt O88943); assay: KCNQ2 thallium flux enhancement – KCNQ2-CHO-K1 cells, selectivity assay for KCNQ1 potentiator project (AID 493009); conditions: FluxOR thallium flux fluorescence, at 10 µM; stronger effect = higher value, scaled: buffer 0, activator control 100;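 also: assay conditions were tuned for KCNQ1 rather than KCNQ2 modulators; signal is max minus min fluorescence divided by baseline after thallium stimulus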
[4] = target: Potassium voltage-gated channel subfamily KQT member 1 (Homo sapiens) (UniProt P51787); assay: KCNQ1 activators by electrophysiology – IonWorks patch clamp, KCNQ1-CHO cells, orthogonal assay for KCNQ1 potentiator project, confirmation (AID 493184;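 active = current rise at least 3 SD above the untreated control mean in each of two repeat wells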;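 as to current potentiation: percent change of the same well's current before compound addition so 0% = no change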); conditions: automated patch clamp current, at 10 µM; stronger effect = higher value
How it was run: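 Probe or stimulus: depolarizing pulse to +40 mV from -90 mV; Material: CHO cells carrying KCNQ1; Compound: one dose, 10 µM final; Signal: automated voltage clamp, amphotericin B perforated patch; Read-out basis: percent current increase versus pre-compound level; Buffer or medium: pH 7.4 external bath; Replication: duplicates.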

[5] = target: Potassium voltage-gated channel subfamily E member 1 (Homo sapiens) + Potassium voltage-gated channel subfamily KQT member 1 (Homo sapiens) (UniProt P15382+P51787); assay: KCNQ1-E1 channel activation – thallium flux, CHO-K1 KCNQ1/E1 cells, selectivity assay for KCNQ1 potentiator project, confirmation (AID 493186;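 active = mean duplicate activation above the buffer control mean plus 5 SD of those controls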); conditions: FluxOR thallium flux, at 10 µM; stronger effect = higher value
How it was run: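 system = KCNQ1/E1-expressing stable CHO-K1 cell line | doses = single compound concentration per well | times = dye 90 min, compound 20 min, room temperature | measured by = FluxOR Tl+ flux fluorescence, kinetic read | evaluation = fluorescence rise relative to baseline, as percent of R-L3 response above buffer | controls = buffer and R-L3 | replicates = duplicate wells per compound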

Sequence of Potassium voltage-gated channel subfamily KQT member 1 (Homo sapiens) (P51787 whole entry, looked up): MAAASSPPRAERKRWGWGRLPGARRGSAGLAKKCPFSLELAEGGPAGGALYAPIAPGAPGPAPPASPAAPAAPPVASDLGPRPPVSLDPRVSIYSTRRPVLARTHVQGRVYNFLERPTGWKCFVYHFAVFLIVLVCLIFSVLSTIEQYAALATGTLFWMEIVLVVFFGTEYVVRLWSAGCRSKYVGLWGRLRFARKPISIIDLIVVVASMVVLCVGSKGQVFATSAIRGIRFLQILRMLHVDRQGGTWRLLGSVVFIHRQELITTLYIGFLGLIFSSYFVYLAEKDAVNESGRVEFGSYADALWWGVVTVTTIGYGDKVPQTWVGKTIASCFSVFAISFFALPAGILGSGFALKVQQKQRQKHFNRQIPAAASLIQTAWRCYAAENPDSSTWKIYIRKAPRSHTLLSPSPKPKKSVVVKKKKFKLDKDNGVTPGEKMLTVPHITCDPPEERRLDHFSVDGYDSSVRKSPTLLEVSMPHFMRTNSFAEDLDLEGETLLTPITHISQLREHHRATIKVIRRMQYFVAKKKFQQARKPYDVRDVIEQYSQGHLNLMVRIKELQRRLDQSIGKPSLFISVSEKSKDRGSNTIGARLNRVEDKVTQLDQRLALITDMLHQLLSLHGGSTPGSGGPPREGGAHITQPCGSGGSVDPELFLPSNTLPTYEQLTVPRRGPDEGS
Sequence of Potassium voltage-gated channel subfamily KQT member 2 (Rattus norvegicus) (O88943 whole entry, looked up): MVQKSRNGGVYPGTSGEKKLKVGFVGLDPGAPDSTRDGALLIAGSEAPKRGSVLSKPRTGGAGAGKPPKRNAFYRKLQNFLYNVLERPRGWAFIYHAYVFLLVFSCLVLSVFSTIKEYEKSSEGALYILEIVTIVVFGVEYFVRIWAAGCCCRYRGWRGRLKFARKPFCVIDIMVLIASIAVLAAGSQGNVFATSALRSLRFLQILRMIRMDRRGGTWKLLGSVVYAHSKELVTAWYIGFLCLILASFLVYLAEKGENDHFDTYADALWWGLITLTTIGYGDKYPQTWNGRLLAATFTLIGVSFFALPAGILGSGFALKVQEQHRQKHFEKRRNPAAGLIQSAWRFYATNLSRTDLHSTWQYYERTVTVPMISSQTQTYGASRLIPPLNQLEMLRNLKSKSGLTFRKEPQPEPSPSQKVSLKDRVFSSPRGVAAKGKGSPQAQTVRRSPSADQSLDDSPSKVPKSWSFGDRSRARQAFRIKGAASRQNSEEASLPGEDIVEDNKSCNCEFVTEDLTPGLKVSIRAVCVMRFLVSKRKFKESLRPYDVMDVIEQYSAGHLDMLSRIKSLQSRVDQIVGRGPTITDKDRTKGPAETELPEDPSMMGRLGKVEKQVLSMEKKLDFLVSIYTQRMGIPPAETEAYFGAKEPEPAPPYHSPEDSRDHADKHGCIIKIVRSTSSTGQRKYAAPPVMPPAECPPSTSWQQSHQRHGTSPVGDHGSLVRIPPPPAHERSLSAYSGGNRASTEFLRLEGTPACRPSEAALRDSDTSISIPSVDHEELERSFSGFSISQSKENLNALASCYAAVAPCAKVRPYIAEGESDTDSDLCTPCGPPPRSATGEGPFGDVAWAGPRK
Sequence of Potassium voltage-gated channel subfamily E member 1 (Homo sapiens) + Potassium voltage-gated channel subfamily KQT member 1 (Homo sapiens) (P51787 whole entry, looked up): as the sequence (P51787 whole entry, looked up) above

Structure (SMILES) | outcome [1] | outcome [2] | outcome [3] | outcome [4] | outcome [5] | potentiation [2] | activation [5] | potentiation [3] | current potentiation [4]
O=C(CN1CCCCCC1)Nc1ccc(Oc2ccccc2)cc1 | inactive | inactive | inactive | inactive | inactive | – | – | – | –
S=c1[nH]nc(-c2ccc(Br)o2)n1Cc1ccccc1 | inactive | inactive | inactive | inactive | inactive | – | – | – | –
CC(=O)C[C@H]1c2cc(C(F)(F)F)ccc2S(=O)(=O)N1Cc1ccccc1 | inactive | – | inactive | inactive | inactive | 65.5% (active) | – | – | –
O=C(CCN1Cc2ccccc2C1)c1ccc2c(c1)OCCO2 | inactive | – | inactive | inactive | inactive | 45.5% (active) | – | – | –
O=C(NC(=S)Nc1ccccc1)c1cncc(C#Cc2ccccc2)c1 | inactive | – | inactive | inactive | inactive | 37% (active) | – | – | –
CC(c1ccccc1)c1nnc(N)s1 (stereo not given) | inactive | inactive | inactive | inactive | inactive | – | – | – | –
O=C(Nc1nnc(-c2ccccc2)o1)c1ccc(Cl)cc1 | inactive | – | inactive | inactive | – | 24% (active) | 23.9% (active) | – | –
CCCCOc1cccc(C(=O)NC(=S)Nc2cccnc2)c1 | inactive | inactive | – | inactive | inactive | – | – | 143% (active) | –
Cc1ccc(C)c(/C=N/n2cc(-c3ccccc3)[nH]c2=S)c1 | inactive | – | inactive | inactive | inactive | 24.5% (active) | – | – | –
COc1ccccc1N1CCN(C(=O)C2CCN(C(=O)c3cccc(Cl)c3)CC2)CC1 | inactive | inactive | inactive | inactive | inactive | – | – | – | –
O=C(NCc1ccccc1)C(=O)Nc1nc(C23CC4CC(CC(C4)C2)C3)cs1 | inactive | inactive | inactive | inactive | inactive | – | – | – | –
CCOC(=O)N1CCC(NC(=O)c2cc(C(=O)NCc3ccc(F)cc3)ccc2CO)CC1 | inactive | inactive | inactive | inactive | inactive | – | – | – | –
O=C(CSc1nnc(NC(=O)C2CCC2)s1)Nc1ccc(N2CCOCC2)cc1 | inactive | inactive | inactive | inactive | inactive | – | – | – | –
O=C(NCc1ccccn1)C1CCN(Cc2cccc(OCc3ccccc3)c2)CC1 | inactive | inactive | inactive | inactive | inactive | – | – | – | –
O=C(Nc1nnc(-c2ccccc2)o1)c1cc(Cl)sc1Cl | inactive | inactive | – | inactive | inactive | – | – | 148% (active) | –
S=C(NCCc1ccccc1)N/N=C/C1CCCCC1 | inactive | inactive | inactive | inactive | inactive | – | – | – | –
CS(=O)(=O)c1ccc(C(=O)OCc2nnc(-c3ccccc3)o2)cc1[N+](=O)[O-] | inactive | inactive | inactive | inactive | inactive | – | – | – | –
O=C(NC1=NCCS1)c1ccc(N2CCCC2=O)cc1 | inactive | – | inactive | inactive | inactive | 28.5% (active) | – | – | –
CCCOc1ccc(C(=O)NNC(=S)NC(=O)c2cc(-c3ccccc3)nc3ccccc23)cc1 | inactive | – | inactive | inactive | inactive | 23.5% (active) | – | – | –
C#CCNc1cc(-c2ccccc2)nc2ncnn12 | inactive | inactive | inactive | inactive | inactive | – | – | – | –
OCCN1CCN(c2nc(-c3ccccc3)nc3c2oc2ccccc23)CC1 | inactive | inactive | inactive | inactive | inactive | – | – | – | –
Cn1cnc([N+](=O)[O-])c1S(=O)(=O)c1cccc(Cl)c1 | inactive | inactive | inactive | inactive | inactive | – | – | – | –
CCCOc1ccc(C(=O)NNC(=S)NC(=O)CC)cc1 | inactive | inactive | inactive | inactive | inactive | – | – | – | –
COc1ccccc1OCCCc1c(C)n[nH]c1C | inactive | inactive | inactive | inactive | inactive | – | – | – | –
O=C(CNS(=O)(=O)c1ccc([N+](=O)[O-])cc1)N/N=C\c1ccc(O)cc1 | inactive | – | – | inactive | inactive | 24% (active) | – | 154% (active) | –
COc1ccc(C2SCC(=O)N2c2nc3ccccc3s2)cc1 (stereo not given) | inactive | inactive | inactive | – | inactive | – | – | – | 26.4% (active)
O=C(CN(CC1CCCO1)C(=O)CNS(=O)(=O)c1ccc(Cl)cc1)NC1CCCC1 (stereo not given) | inactive | inactive | inactive | inactive | inactive | – | – | – | –
Cn1c(=O)cc(NCc2ccccc2)[nH]c1=O | inactive | inactive | inactive | inactive | inactive | – | – | – | –
Fc1ccc(/C=N/n2c(-c3cccs3)n[nH]c2=S)cc1 | inactive | inactive | inactive | inactive | inactive | – | – | – | –
COc1ccc(C(=O)NC(=S)NNC(=O)c2ccc(C)cc2)cc1 | inactive | – | – | inactive | – | 142% (active) | 62.3% (active) | 250% (active) | –
